Converted amounts (≈) assume the structure as drawn. The source made the active and inactive calls. The rule behind the calls is not given here.
Key:
HOP-92 = assay: Growth inhibition of human HOP92 cells; type: functional
In short: (§1)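 NCI 60-cell-line screen run by the standard NCI protocol. Each test agent ran in quadruplicate, with a top concentration of 10^-5 M and five log-spaced dilutions. GI50 values were averaged and reported as negative log GI50.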

Neisseria gonorrhoeae [1] = assay: Antibacterial activity against Neisseria gonorrhoeae ATCC 49226 by disk diffusion method; type: functional
KM-20L2 = assay: Growth inhibition of human KM20L2 cells; type: functional
NCI-H522 = assay: Growth inhibition of human NCI-H522 cells; type: functional; in short: as §1
Enterobacter cloacae = assay: Antibacterial activity against Enterobacter cloacae ATCC 13047 at 100 ug/disk by disk diffusion method; type: functional, organism-based
P388 = assay: Growth inhibition of mouse P388 cells; type: functional
NCI-H460 [2] = assay: (§2) Growth inhibition of human NCI-H460 cells; type: functional; in short: as §1
SF-295 [3] = assay: (§3) Growth inhibition of human SF295 cells; type: functional
In short: (§4)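 NCI human tumor cell line panel screen run to the standard NCI protocol. Each compound tested in quadruplicate with a top concentration of 10^-5 M and five log-spaced dilutions. GI50 values were averaged across replicates and reported as negative log GI50.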

SK-N-SH = assay: Growth inhibition of human SK-N-SH cells; type: functional
CCRF-CEM = assay: Growth inhibition of human CCRF-CEM cells; type: functional; in short: as §1
DU-145 = assay: Growth inhibition of human DU145 cells; type: functional; in short: as §1
COLO 205 = assay: Growth inhibition of human COLO205 cells; type: functional; in short: as §1
SR = assay: Growth inhibition of human SR cells; type: functional; in short: as §4
ACHN = assay: Growth inhibition of human ACHN cells; type: functional; in short: as §1
[4] = tested on: Streptococcus sp. 'group A'; assay: Antibacterial activity against group A Streptococcus isolate by disk diffusion method; type: functional
Streptococcus pneumoniae [5] = assay: Antibacterial activity against penicillin-resistant Streptococcus pneumoniae isolate by disk diffusion method; type: functional
A549 = assay: Growth inhibition of human A549/ATCC cells; type: functional; in short: as §1
Cryptococcus neoformans = assay: Antifungal activity against Cryptococcus neoformans ATCC 90112 at 100 ug/disk by disk diffusion method; type: functional, organism-based
MOLT-4 = assay: Growth inhibition of human MOLT4 cells; type: functional; in short: as §1
Micrococcus luteus = assay: Antibacterial activity against Micrococcus luteus Presque Isle 456 at 100 ug/disk by disk diffusion method; type: functional, organism-based
BXPC-3 = assay: Growth inhibition of human BXPC3 cells; type: functional
SNB-75 = assay: Growth inhibition of human SNB75 cells; type: functional; in short: as §4
Bacillus subtilis = assay: Antibacterial activity against Bacillus subtilis Presque Isle 620 by disk diffusion method; type: functional
MCF7 [6] = assay: Growth inhibition of human adriamycin-resistant MCF7 cells; type: functional; in short: as §4
UACC-62 = assay: Growth inhibition of human UACC62 cells; type: functional; in short: as §4
T47D = assay: Growth inhibition of human T47D cells; type: functional; in short: as §4
OVCAR-4 = assay: Growth inhibition of human OVCAR4 cells; type: functional; in short: as §1
Staphylococcus aureus = assay: Antibacterial activity against Staphylococcus aureus ATCC 29213 at 100 ug/disk by disk diffusion method; type: functional, organism-based
786-0 = assay: Growth inhibition of human 786-0 cells; type: functional; in short: as §1
Streptococcus pneumoniae [7] = assay: Antibacterial activity against Streptococcus pneumoniae ATCC 6303 by disk diffusion method; type: functional
OVCAR-8 = assay: Growth inhibition of human OVCAR8 cells; type: functional; in short: as §1
[8] = tested on: Stenotrophomonas maltophilia; assay: Antibacterial activity against Stenotrophomonas maltophilia ATCC 13637 at 100 ug/disk by disk diffusion method; type: functional, organism-based
MDA-N = assay: Growth inhibition of human MDA-N cells; type: functional; in short: as §1
Candida albicans = assay: Antifungal activity against Candida albicans ATCC 90028 at 100 ug/disk by disk diffusion method; type: functional, organism-based
MDA-MB-435 = assay: Growth inhibition of human MDA-MB-435 cells; type: functional; in short: as §1
KM12 = assay: Growth inhibition of human KM12 cells; type: functional; in short: as §1
SW-1736 = assay: Growth inhibition of human SW1736 cells; type: functional
MDA-MB-231 = assay: Growth inhibition of human MDA-MB-231/ATCC cells; type: functional; in short: as §1
Escherichia coli = assay: Antibacterial activity against Escherichia coli ATCC 25922 at 100 ug/disk by disk diffusion method; type: functional, organism-based
Hs-578T = assay: Growth inhibition of human HS578T cells; type: functional; in short: as §1
SN12C = assay: Growth inhibition of human SN12C cells; type: functional; in short: as §4
OVCAR-3 = assay: Growth inhibition of human OVCAR-3 cells; type: functional; in short: as §1
MCF7 [9] = assay: Growth inhibition of human MCF7 cells; type: functional; in short: as §1
SF-539 = assay: Growth inhibition of human SF539 cells; type: functional; in short: as §4
PC-3 = assay: Growth inhibition of human PC3 cells; type: functional; in short: as §1
Enterococcus faecalis = assay: Antibacterial activity against Enterococcus faecalis ATCC 29212 at 100 ug/disk by disk diffusion method; type: functional, organism-based
SK-MEL-5 = assay: Growth inhibition of human SK-MEL-5 cells; type: functional; in short: as §4
NCI-H460 [10] = assay: as §2; type: functional; in short: as §1; remark: listed apart in the source
FaDu = assay: Growth inhibition of human FaDu cells; type: functional
U-251 = assay: Growth inhibition of human U251 cells; type: functional; in short: as §4
K562 = assay: Growth inhibition of human K562 cells; type: functional; in short: as §1
RXF 393 = assay: Growth inhibition of human RXF393 cells; type: functional; in short: as §4
Malme-3M = assay: Growth inhibition of human MALME-3M cells; type: functional; in short: as §1
RPMI-8226 = assay: Growth inhibition of human RPMI8226 cells; type: functional; in short: as §1
Neisseria gonorrhoeae [11] = assay: Antibacterial activity against penicillin-resistant Neisseria gonorrhoeae isolate by disk diffusion method; type: functional
LOX IMVI = assay: Growth inhibition of human LOX IMVI cells; type: functional; in short: as §1
Streptococcus pneumoniae [12] = assay: Antibacterial activity against invasive Streptococcus pneumoniae isolate at 100 ug/disk by disk diffusion method; type: functional, organism-based
NCI-H226 = assay: Growth inhibition of human NCI-H226 cells; type: functional; in short: as §1
SF-295 [13] = assay: as §3; type: functional; in short: as §4; remark: listed apart in the source
SW-620 = assay: Growth inhibition of human SW620 cells; type: functional; in short: as §4
SF-268 = assay: Growth inhibition of human SF268 cells; type: functional; in short: as §4
IGROV-1 = assay: Growth inhibition of human IGROV1 cells; type: functional; in short: as §1
[14] = Growth inhibition of human HL60(TB) cells; type: functional, HL-60(TB); conditions: HL-60
In short: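 NCI human tumour cell-line panel screen run by the standard NCI protocol. Each compound was tested in quadruplicate, with an upper concentration limit of 10^-5 M and five log-spaced dilutions. GI50 values were averaged and reported as negative log GI50.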

HOP-62 = assay: Growth inhibition of human HOP62 cells; type: functional; in short: as §1

C/C=C(/C)C(=O)OC[C@H]1C2=C(C=C3[C@H]4c5c(O)c(OC)c(C)c(O)c5C(=O)[C@@H](C(=O)N31)N4C)C(=O)C(C)=C(OC)C2=O [CRIBROSTATIN 5]
GI50 (HOP-92): 8.13 µM
MIC (Neisseria gonorrhoeae [1]): 6.25 µg/disc
GI50 (KM-20L2): > 10 mg/L
GI50 (NCI-H522): 4.17 µM
Activity (Enterobacter cloacae): inactive
GI50 (P388): 24.6 mg/L (≈ 42.5 µM)
GI50 (NCI-H460 [2]): 7.59 µM
GI50 (SF-295 [3]): 8.91 µM
GI50 (SK-N-SH): 3.6 mg/L (≈ 6.22 µM)
GI50 (CCRF-CEM): 1.7 µM
GI50 (DU-145): > 10 mg/L
GI50 (COLO 205): 8.13 µM
GI50 (SR): 3.8 µM
GI50 (ACHN): 7.94 µM
MIC [4]: 12.5 µg/disc
MIC (Streptococcus pneumoniae [5]): 50 µg/disc
GI50 (A549): 8.71 µM
Activity (Cryptococcus neoformans): inactive
GI50 (MOLT-4): 1.91 µM
Activity (Micrococcus luteus): inactive
GI50 (BXPC-3): 5.6 mg/L (≈ 9.68 µM)
GI50 (SNB-75): 5.62 µM
MIC (Bacillus subtilis): 12.5 µg/disc
GI50 (MCF7 [6]): 6.76 µM
GI50 (UACC-62): 9.77 µM
GI50 (T47D): 2.09 µM
GI50 (OVCAR-4): 1.82 µM
Activity (Staphylococcus aureus): inactive
GI50 (786-0): 6.17 µM
MIC (Streptococcus pneumoniae [7]): 6.25 µg/disc
GI50 (OVCAR-8): 4.27 µM
Activity [8]: inactive
GI50 (MDA-N): 2.19 µM
Activity (Candida albicans): inactive
GI50 (MDA-MB-435): 1.82 µM
GI50 (KM12): 9.12 µM
GI50 (SW-1736): > 10 mg/L
GI50 (MDA-MB-231): 2.69 µM
Activity (Escherichia coli): inactive
GI50 (Hs-578T): 8.71 µM
GI50 (SN12C): 7.08 µM
GI50 (OVCAR-3): 2.2 mg/L (≈ 3.8 µM)
EC50 (OVCAR-3; read-out: ED50 (the source's name)): 2.2 mg/L (≈ 3.8 µM)
GI50 (MCF7 [9]): 8.13 µM
GI50 (SF-539): 5.75 µM
GI50 (PC-3): 9.12 µM
Activity (Enterococcus faecalis): inactive
GI50 (SK-MEL-5): 8.13 µM
GI50 (NCI-H460 [10]): > 10 mg/L
GI50 (FaDu): 0.26 mg/L (≈ 0.449 µM)
GI50 (U-251): 6.46 µM
GI50 (K562): 4.37 µM
GI50 (RXF 393): 5.25 µM
GI50 (Malme-3M): 0.389 µM
GI50 (RPMI-8226): 6.17 µM
MIC (Neisseria gonorrhoeae [11]): 1.56 µg/disc
GI50 (LOX IMVI): 3.31 µM
Activity (Streptococcus pneumoniae [12]): inactive
GI50 (NCI-H226): 7.94 µM
GI50 (SF-295 [13]): > 10 mg/L
GI50 (SW-620): 6.92 µM
GI50 (SF-268): 9.55 µM
GI50 (IGROV-1): 8.51 µM
GI50 [14]: 5.37 µM
GI50 (HOP-62): 7.59 µM

From ChEMBL document CHEMBL1142628, “Antineoplastic agents 430. Isolation and structure of cribrostatins 3, 4, and 5 from the republic of maldives cribrochalina species” (2000)
